Test results taken from ChEMBL document CHEMBL1143838, “Candida albicans and Candida dubliniensis respond differently to echinocandin antifungal agents in vitro” (2007).
Values after ≈ are worked out from the molar mass of the structure shown.

Experiments:
Type in all cases: functional
Candida albicans [1] = test: Antifungal activity against Candida albicans SC5314 after 24 hrs by EUCAST test; settings: SC5314, 24 h
Outline: (§1)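 EUCAST broth microdilution with aqueous doubling dilutions of drug. Inoculum grown overnight at 30°C in NGY, then added to MOPS-buffered RPMI 1640 with 2% glucose at an initial 10^5 yeasts/ml. Incubated 35°C for 24 h. MICs taken from triplicate spectrophotometric dose-response data as 50% and 80% growth-reduction endpoints.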

Candida albicans [2] = test: Antifungal activity against Candida albicans Y109 after 24 hrs by CLSI M27-A test
Outline: (§2)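 CLSI M27-A broth microdilution with aqueous doubling dilutions of drug. Inoculum grown overnight at 30°C in NGY medium, then added to MOPS-buffered RPMI 1640 at an initial 10^3 yeasts/ml. Incubated 35°C for 24 h. MIC read visually as the lowest concentration giving a marked decrease in visible growth; paradoxical or trailing growth noted.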

Candida parapsilosis [3] = test: Antifungal activity against Candida parapsilosis ATCC 22019 after 24 hrs by CLSI M27-A test; settings: Lodderomyces parapsilosis, ATCC 22019, 24 h
Outline: (§3)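 Broth microdilution with echinocandins as aqueous doubling dilutions. Yeasts were grown overnight at 30°C in NGY and seeded at 10^3 yeasts/ml initial concentration in MOPS-buffered RPMI 1640, then incubated at 35°C for 24 h. The MIC was read visually as the lowest concentration giving a marked decrease in visible growth; paradoxical or trailing growth was noted.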

Candida dubliniensis [4] = test: Antifungal activity against Candida dubliniensis SCS65875C after 24 hrs by CLSI M27-A test; outline: as §3
Candida dubliniensis [5] = test: Antifungal activity against Candida dubliniensis SCS17154969-2 after 24 hrs by EUCAST test
Outline: (§4)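 Yeasts were grown overnight at 30°C in NGY, then inoculated at 10^5 yeasts/ml initial concentration into MOPS-buffered RPMI 1640 with 2% glucose containing aqueous doubling dilutions of drug. Plates were held at 35°C for 24 h. MICs came from triplicate spectrophotometric dose-response data at 50% and 80% growth-reduction endpoints. Trailing meant a >100-fold gap between these endpoints; paradoxical meant regrowth ≥5% above the curve minimum.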

Candida albicans [6] = test: Antifungal activity against Candida albicans T28 after 24 hrs by CLSI M27-A test; outline: as §2
Candida dubliniensis [7] = test: Antifungal activity against Candida dubliniensis IK after 24 hrs by EUCAST test; outline: as §4
Candida albicans [8] = test: Antifungal activity against Candida albicans T26 after 24 hrs by CLSI M27-A test; outline: as §2
Candida albicans [9] = test: Antifungal activity against Candida albicans SCS67023C after 24 hrs by EUCAST test; outline: as §1
Candida dubliniensis [10] = test: Antifungal activity against Candida dubliniensis AMCC after 24 hrs by EUCAST test; outline: as §1
Candida albicans [11] = test: Antifungal activity against Candida albicans T32 after 24 hrs by CLSI M27-A test; outline: as §2
Candida albicans [12] = test: Antifungal activity against Candida albicans T25 after 24 hrs by EUCAST test; outline: as §1
Candida albicans [13] = test: Antifungal activity against Candida albicans JIMS132203 after 24 hrs by EUCAST test; outline: as §1
Candida dubliniensis [14] = test: Antifungal activity against Candida dubliniensis ST after 24 hrs by EUCAST test; outline: as §4
Candida dubliniensis [15] = test: Antifungal activity against Candida dubliniensis SCS59662 after 24 hrs by EUCAST test; outline: as §4
Candida dubliniensis [16] = test: Antifungal activity against Candida dubliniensis SCS59662 after 24 hrs by CLSI M27-A test; outline: as §3
Candida albicans [17] = test: Antifungal activity against Candida albicans JIMS101103 after 24 hrs by EUCAST test; outline: as §1
Candida dubliniensis [18] = test: Antifungal activity against Candida dubliniensis AMCC after 24 hrs by CLSI M27-A test; outline: as §2
Candida dubliniensis [19] = test: Antifungal activity against Candida dubliniensis J930936 after 24 hrs by CLSI M27-A test; outline: as §3
Candida albicans [20] = test: Antifungal activity against Candida albicans T32 after 24 hrs by EUCAST test; outline: as §1
Candida parapsilosis [21] = test: Antifungal activity against Candida parapsilosis ATCC 22019 after 24 hrs by EUCAST test; settings: Lodderomyces parapsilosis, ATCC 22019, 24 h; outline: as §4
Candida dubliniensis [22] = test: Antifungal activity against Candida dubliniensis 75/043 after 24 hrs by CLSI M27-A test; outline: as §2
Candida dubliniensis [23] = test: Antifungal activity against Candida dubliniensis KR after 24 hrs by EUCAST test; outline: as §4
Candida albicans [24] = test: Antifungal activity against Candida albicans NR4 after 24 hrs by CLSI M27-A test; outline: as §2
Candida dubliniensis [25] = test: Antifungal activity against Candida dubliniensis 81/060 after 24 hrs by EUCAST test; outline: as §1
Candida albicans [26] = test: Antifungal activity against Candida albicans JIMS132203 after 24 hrs by CLSI M27-A test; outline: as §2
Candida albicans [27] = test: Antifungal activity against Candida albicans HK04M102095 after 24 hrs by EUCAST test; outline: as §1
Candida albicans [28] = test: Antifungal activity against Candida albicans B06-341 after 24 hrs by CLSI M27-A test; outline: as §2
Candida dubliniensis [29] = test: Antifungal activity against Candida dubliniensis Leic875 after 24 hrs by EUCAST test; outline: as §4
Candida albicans [30] = test: Antifungal activity against Candida albicans B06-341 after 24 hrs by EUCAST test; outline: as §1
Candida dubliniensis [31] = test: Antifungal activity against Candida dubliniensis 90/033 after 24 hrs by EUCAST test; outline: as §1
Candida albicans [32] = test: Antifungal activity against Candida albicans NR2 after 24 hrs by CLSI M27-A test; outline: as §2
Candida dubliniensis [33] = test: Antifungal activity against Candida dubliniensis 75/043 after 24 hrs by EUCAST test; outline: as §1
Candida dubliniensis [34] = test: Antifungal activity against Candida dubliniensis KR after 24 hrs by CLSI M27-A test; outline: as §3
Candida albicans [35] = test: Antifungal activity against Candida albicans T28 after 24 hrs by EUCAST test; outline: as §1
Candida albicans [36] = test: Antifungal activity against Candida albicans SCS140136P after 24 hrs by CLSI M27-A test; outline: as §2
Candida dubliniensis [37] = test: Antifungal activity against Candida dubliniensis FS after 24 hrs by EUCAST test; outline: as §4
Candida albicans [38] = test: Antifungal activity against Candida albicans AM2003/0083 after 24 hrs by CLSI M27-A test; outline: as §2
Candida dubliniensis [39] = test: Antifungal activity against Candida dubliniensis Leic952 after 24 hrs by CLSI M27-A test; outline: as §3
Candida dubliniensis [40] = test: Antifungal activity against Candida dubliniensis B71507 after 24 hrs by EUCAST test; outline: as §4
Candida dubliniensis [41] = test: Antifungal activity against Candida dubliniensis B71507 after 24 hrs by CLSI M27-A test; outline: as §3
Candida albicans [42] = test: Antifungal activity against Candida albicans NCPF6525 after 24 hrs by CLSI M27-A test; outline: as §2
Candida albicans [43] = test: Antifungal activity against Candida albicans SCS140136P after 24 hrs by EUCAST test; outline: as §1
Candida dubliniensis [44] = test: Antifungal activity against Candida dubliniensis J931021 after 24 hrs by EUCAST test; outline: as §4
Candida dubliniensis [45] = test: Antifungal activity against Candida dubliniensis SCS17154969-1 after 24 hrs by CLSI M27-A test; outline: as §3
Candida dubliniensis [46] = test: Antifungal activity against Candida dubliniensis Leic952 after 24 hrs by EUCAST test; outline: as §4
Candida albicans [47] = test: Antifungal activity against Candida albicans NR3 after 24 hrs by CLSI M27-A test; outline: as §2
Candida dubliniensis [48] = test: Antifungal activity against Candida dubliniensis SCS17154969-1 after 24 hrs by EUCAST test; outline: as §4

CC[C@H](C)C[C@H](C)CCCCCCCCC(=O)N[C@H]1C[C@@H](O)[C@@H](NCCN)NC(=O)[C@@H]2[C@@H](O)CCN2C(=O)[C@H]([C@H](O)CCN)NC(=O)[C@H]([C@H](O)[C@@H](O)c2ccc(O)cc2)NC(=O)[C@@H]2C[C@@H](O)CN2C(=O)[C@H]([C@@H](C)O)NC1=O [CASPOFUNGIN]
MIC50 (Candida albicans [1]): 0.25 µg/mL (≈ 0.229 µM) | MIC50 (Candida albicans [2]): 4 µg/mL (≈ 3.66 µM) | MIC50 (Candida parapsilosis [3]): 1 µg/mL (≈ 0.915 µM) | MIC50 (Candida dubliniensis [4]): 0.5 µg/mL (≈ 0.457 µM) | MIC50 (Candida dubliniensis [5]): 0.5 µg/mL (≈ 0.457 µM) | MIC50 (Candida albicans [6]): 0.25 µg/mL (≈ 0.229 µM) | MIC50 (Candida dubliniensis [7]): 0.25 µg/mL (≈ 0.229 µM) | MIC50 (Candida albicans [8]): 8 µg/mL (≈ 7.32 µM) | MIC50 (Candida albicans [9]): 0.25 µg/mL (≈ 0.229 µM) | MIC50 (Candida dubliniensis [10]): 0.25 µg/mL (≈ 0.229 µM) | MIC50 (Candida albicans [11]): 0.25 µg/mL (≈ 0.229 µM) | MIC50 (Candida albicans [12]): 8 µg/mL (≈ 7.32 µM) | MIC50 (Candida albicans [13]): 0.25 µg/mL (≈ 0.229 µM) | MIC50 (Candida dubliniensis [14]): 0.5 µg/mL (≈ 0.457 µM) | MIC50 (Candida dubliniensis [15]): 0.5 µg/mL (≈ 0.457 µM) | MIC50 (Candida dubliniensis [16]): 0.5 µg/mL (≈ 0.457 µM) | MIC50 (Candida albicans [17]): 0.25 µg/mL (≈ 0.229 µM) | MIC50 (Candida dubliniensis [18]): 0.5 µg/mL (≈ 0.457 µM) | MIC50 (Candida dubliniensis [19]): 0.5 µg/mL (≈ 0.457 µM) | MIC50 (Candida albicans [20]): 0.13 µg/mL (≈ 0.119 µM) | MIC50 (Candida parapsilosis [21]): 1 µg/mL (≈ 0.915 µM) | MIC50 (Candida dubliniensis [22]): 0.25 µg/mL (≈ 0.229 µM) | MIC50 (Candida dubliniensis [23]): 0.25 µg/mL (≈ 0.229 µM) | MIC50 (Candida albicans [24]): 2 µg/mL (≈ 1.83 µM) | MIC50 (Candida dubliniensis [25]): 0.25 µg/mL (≈ 0.229 µM) | MIC50 (Candida albicans [26]): 0.5 µg/mL (≈ 0.457 µM) | MIC50 (Candida albicans [27]): 0.25 µg/mL (≈ 0.229 µM) | MIC50 (Candida albicans [28]): 0.13 µg/mL (≈ 0.119 µM) | MIC50 (Candida dubliniensis [29]): 0.25 µg/mL (≈ 0.229 µM) | MIC50 (Candida albicans [30]): 0.5 µg/mL (≈ 0.457 µM) | MIC50 (Candida dubliniensis [31]): 16 µg/mL (≈ 14.6 µM) | MIC50 (Candida albicans [32]): 4 µg/mL (≈ 3.66 µM) | MIC50 (Candida dubliniensis [33]): 0.25 µg/mL (≈ 0.229 µM) | MIC50 (Candida dubliniensis [34]): 0.5 µg/mL (≈ 0.457 µM) | MIC50 (Candida albicans [35]): 0.13 µg/mL (≈ 0.119 µM) | MIC50 (Candida albicans [36]): 0.5 µg/mL (≈ 0.457 µM) | MIC50 (Candida dubliniensis [37]): 16 µg/mL (≈ 14.6 µM) | MIC50 (Candida albicans [38]): 0.5 µg/mL (≈ 0.457 µM) | MIC50 (Candida dubliniensis [39]): 0.5 µg/mL (≈ 0.457 µM) | MIC50 (Candida dubliniensis [40]): 8 µg/mL (≈ 7.32 µM) | MIC50 (Candida dubliniensis [41]): 0.5 µg/mL (≈ 0.457 µM) | MIC50 (Candida albicans [42]): 0.13 µg/mL (≈ 0.119 µM) | MIC50 (Candida albicans [43]): 0.25 µg/mL (≈ 0.229 µM) | MIC50 (Candida dubliniensis [44]): 16 µg/mL (≈ 14.6 µM) | MIC50 (Candida dubliniensis [45]): 0.5 µg/mL (≈ 0.457 µM) | MIC50 (Candida dubliniensis [46]): 0.25 µg/mL (≈ 0.229 µM) | MIC50 (Candida albicans [47]): 8 µg/mL (≈ 7.32 µM) | MIC50 (Candida dubliniensis [48]): 0.5 µg/mL (≈ 0.457 µM)
